This is a sample that favours compounds with a hit; in the whole collection about 2.6% have one here.
SENP8 block-1: SENP8 protease inhibitors, primary screen, biochemical, luminescence; 330,000 compounds, 1.2% hits; AID 2540, 2010; purified SENP8, Z-RLRGG-aminoluciferin cleavage; inhibition, % at 10 µM; in the data active = inhibition above about 50%
SENP7 inh: SENP7 protease inhibitors, primary screen, biochemical, luminescence, uHTS | recombinant SENP7, Z-RLRGG-aminoluciferin luminescence, 40 min | inhibition, % at 5 µM | 330,000 compounds, 1.5% hits;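 active = inhibition above about 50% at the single test dose, limit read from the data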;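 also: plate controls were DMSO with enzyme for no effect and no enzyme buffer wells for full effect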
Target sequence (Q9BQF6 706-1050 limits assumed): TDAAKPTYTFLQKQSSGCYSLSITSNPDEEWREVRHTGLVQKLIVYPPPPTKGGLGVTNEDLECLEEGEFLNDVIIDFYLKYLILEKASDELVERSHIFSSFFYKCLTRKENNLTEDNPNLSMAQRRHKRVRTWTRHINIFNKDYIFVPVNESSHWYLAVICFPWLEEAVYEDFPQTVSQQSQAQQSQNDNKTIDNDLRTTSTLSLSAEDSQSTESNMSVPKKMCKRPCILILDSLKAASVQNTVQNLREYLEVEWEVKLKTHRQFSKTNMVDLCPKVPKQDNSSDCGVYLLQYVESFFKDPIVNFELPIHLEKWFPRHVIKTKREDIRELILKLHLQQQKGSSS
Platelet DG rel: inhibitors of platelet dense granule secretion, primary screen, cell-based, MLPCN, human platelets | inhibition, %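 (compounds screened at 7.5 µM in platelet-rich plasma)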 | human platelet-rich plasma, SFLLRN dense granule ATP release, luminescence | 300,000 compounds, 0.22% hits;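 active = mean replicate score, as percent of positive control, at or above 50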
SENP8 block-2: human SENP8 protease inhibitors, primary screen, biochemical, fluorescence, Nedd8 protein substrate, uHTS; Sentrin-specific protease 8 (Homo sapiens), Q96LD8; recombinant SENP8; inhibition, % at 20 µM; 360,000 compounds, 0.64% hits; in the data active = inhibition mostly above about 40%, no sharp cut-off; inactive = mostly below about 27%
SENP1 FRET inh: human SENP1 catalytic domain inhibitors, primary screen, biochemical, FRET, uHTS | Sentrin-specific protease 1 (Homo sapiens), Q9P0U3 | recombinant SENP1 catalytic domain, CyPet-SUMO1-YPet FRET cleavage | inhibition, % at 10 µM | 360,000 compounds, 0.21% hits | AID 624204, 2012;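 active = inhibition at least 30% at 10 µM, raw YFP signal under a set limit, fluorescence ratio 0.5 to 1.5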;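 also: 0% = enzyme with DMSO and 100% = no enzyme wells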
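Assay system: hSENP1 catalytic domain, recombinant. Amount: SENP1 enzyme, 20 pM final. Schedule: 50 min reaction, RT, dark. Technique: FRET, CFP and YFP emission. Control set: no-enzyme wells low, DMSO-plus-enzyme wells high control.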
SENP6 block: SENP6 protease inhibitors, primary screen, biochemical, luminescence, uHTS; Sentrin-specific protease 6 (Homo sapiens), Q9GZR1; Recombinant SENP6 catalytic domain, aminoluciferin luminescence; inhibition, % at 10 µM; 330,000 compounds, 1.8% hits; AID 2599, 2010;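 active = inhibition above about 50% at the single tested dose, limit read from the data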;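 also: plate controls were DMSO wells with enzyme for no effect and DMSO wells lacking enzyme for full effect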
SENP8 conf: SENP8 protease inhibitors, retest, confirmation, biochemical, luminescence, single concentration; shares compounds with SENP7 inh; Recombinant SENP8, Z-RLRGG-aminoluciferin luminescence, 60 min; inhibition, % at 12.5 µM; 6,200 compounds, 40% hits; AID 488912, 2010;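 active = mean inhibition across replicates above about 50%, limit read from the data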
SENP6 confirm: SENP6 protease inhibitors, confirmation, biochemical, luminescence, single concentration | recombinant SENP6, Z-RLRGG-aminoluciferin luminescence | shares compounds with SENP7 inh | inhibition, % at 12.5 µM | 6,200 compounds, 58% hits | AID 488915, 2010
SENP7 confirm: SENP7 protease inhibitors, retest, confirmation, biochemical, luminescence, single concentration; shares compounds with SENP7 inh; recombinant SENP7, Z-RLRGG-aminoluciferin luminescence, 40 min; inhibition, % at 12.5 µM; 6,200 compounds, 69% hits; AID 488917, 2010
Casp3 select: caspase-3 protease inhibitors, confirmation, selectivity assay for SENP inhibitor project, biochemical, single concentration; shares compounds with SENP7 inh; purified caspase-3, Z-DEVD-aminoluciferin luminescence, 60 min; inhibition, % at 12.5 µM; 6,200 compounds, 60% hits; AID 488918, 2010;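 active = mean inhibition above about 50%, limit read from the data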;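 also: plate controls were enzyme with DMSO for no effect and wells without caspase-3 for full effect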
Target sequence (P42574 28-227 limits assumed): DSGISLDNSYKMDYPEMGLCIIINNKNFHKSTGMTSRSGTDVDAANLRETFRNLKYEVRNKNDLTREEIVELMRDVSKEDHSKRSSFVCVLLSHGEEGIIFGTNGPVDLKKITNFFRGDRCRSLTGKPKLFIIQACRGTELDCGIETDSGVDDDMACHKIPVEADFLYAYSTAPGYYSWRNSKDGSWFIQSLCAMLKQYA
Luc interf: counter-screen for SENP inhibitors: luminescence interference; 6,200 compounds, 39% hits; Pre-incubated SENP8/Z-RLRGG-aminoluciferin, luciferase luminescence interference; inhibition, % at 12.5 µM; shares compounds with SENP7 inh;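 active = mean inhibition above about 50% when retested at one dose, limit read from the data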;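 also: plate controls were DMSO wells with completed reaction for no effect and substrate without enzyme for full effect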
* marks the source's active call; other numbers are inactive results; / = no result given.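 The calls were made as follows, unless noted: active = mean inhibition above about 50% in the one-dose retest (limit read from the data); inactive = the rest.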

SMILES	SENP8 block-1	SENP7 inh	Platelet DG rel	SENP8 block-2	SENP1 FRET inh	SENP6 block	others
Nc1c(C(=O)NCCCc2ccccc2)c2nc3ccccc3nc2n1Cc1cccs1	46	35	0	-285	-19	60*	SENP8 conf=-18;SENP6 confirm=11;SENP7 confirm=0;Casp3 select=-5;Luc interf=-6
COc1ccc(-n2c(-c3ccccc3Br)nc3ccccc3c2=O)cc1	1	-1	-5	9	1	-11
NCCCN1CCN(c2ccccc2)CC1	-1	-5	0	24	3	-10
COc1ccccc1N1C(=O)NC(=O)/C(=C/c2ccc([N+](=O)[O-])s2)C1=O	20	7	6	/	/	32
CCCNC1=C(C)C(=O)C2=C(C1=O)C(COC(N)=O)[C@]1(OC)C3NC3CN21 (stereo partly specified)	38	29	8	32	-2	66*	SENP8 conf=-10;SENP6 confirm=-5;SENP7 confirm=-8;Casp3 select=-3;Luc interf=-9
COCCCn1c(N)c(C(=O)NCCC(C)C)c2nc3ccccc3nc21	77*	63*	0	-288	-24	81*	SENP8 conf=-6;SENP6 confirm=13;SENP7 confirm=-1;Casp3 select=4;Luc interf=-6
CCCCNC(=O)c1c(N)n(Cc2ccc3c(c2)OCO3)c2nc3ccccc3nc12	89*	62*	1	-270	-26	94*	SENP8 conf=-7;SENP6 confirm=3;SENP7 confirm=-2;Casp3 select=5;Luc interf=3
O=c1oc2ccccc2c(O)c1C(c1ccc([N+](=O)[O-])cc1)c1c(O)c2ccccc2oc1=O	/	/	0	-4	0	/
Clc1cccc(N2Cc3ccccc3-n3nncc3C2)c1	/	/	/	9	-2	/
COc1ccc(Cn2c(N)c(C(=O)NCc3ccco3)c3nc4ccccc4nc32)cc1	25	28	-1	-415	-25	58*	SENP8 conf=-4;SENP6 confirm=-6;SENP7 confirm=-4;Casp3 select=-1;Luc interf=-6
N/C(=N\[N+](=O)[O-])N/N=C/c1ccc(O)cc1	67*	79*	31	13	1	92*	SENP8 conf=78*;SENP6 confirm=75*;SENP7 confirm=91*;Casp3 select=92*;Luc interf=81*
CCOC(=O)[C@]12Cc3c(cc(OC)c(OC)c3OC)[C@H]1N(C1CCCCC1)C(=O)c1ccccc12	/	/	/	5	-2	/
c1ccc2c(NC3=NCCS3)cccc2c1	88*	61*	-19	8	-1	76*	SENP8 conf=2;SENP6 confirm=-2;SENP7 confirm=-3;Casp3 select=-2;Luc interf=-5
O=C1NC(=O)C(=Cc2ccc(N3CCN(C(=O)c4ccccc4)CC3)c([N+](=O)[O-])c2)C(=O)N1	-4	-1	0	41*	2	8
COc1ccc(NC(=S)N2Cc3ccccc3-n3nncc3C2)c(OC)c1	/	/	/	7	1	/
CCOc1ccc(NC(=O)c2c(O)[nH]c(=O)[nH]c2=O)cc1	59*	80*	56*	14	-1	74*	SENP8 conf=71*;SENP6 confirm=59*;SENP7 confirm=95*;Casp3 select=84*;Luc interf=39
CCCC12CN3CC(CCC)(CN(C1)C3c1ccccn1)C2=O (stereo unspecified)	-2	-1	6	19	-1	3
CCC(CO)NC(=O)C1C=C2c3cccc4[nH]cc(c34)CC2N(C)C1 (stereo unspecified)	4	-6	0	-394	39	13
COC(=O)C1=C(c2ccc(OCc3ccccc3)cc2)C[C@@H]2CC[C@H]1N2C(=O)NCCc1ccc(F)cc1	/	/	/	19	1	/
O=C(Nc1ccc(Cl)c(Cl)c1)c1ccco1	51*	39	4	10	2	56*	SENP8 conf=60*;SENP6 confirm=58*;SENP7 confirm=85*;Casp3 select=48;Luc interf=48
O=[N+]([O-])c1ccccc1Cl	-13	-8	/	4	-1	-26
O=C1C2CC(CN3CCCCC23)C2CCCCN12 (stereo unspecified)	/	/	/	4	0	/
CCOC(=O)c1ccc(NC(=O)c2c(O)[nH]c(=O)[nH]c2=O)cc1	66*	72*	14	18	0	83*	SENP8 conf=30;SENP6 confirm=19;SENP7 confirm=36;Casp3 select=21;Luc interf=22
O=c1[nH]c(=O)n(-c2cccc3ccccc23)c(O)c1/C=N/N1CCCCCC1	-1	-3	-6	14	2	-32
COc1ccc(-c2ccc3c(c2)CNCc2cnnn2-3)cc1	/	/	/	-60	1	/
SMILES	SENP8 block-1	SENP7 inh	Platelet DG rel	SENP8 block-2	SENP1 FRET inh	SENP6 block	others
CC(=NCCc1ccccc1)c1c(O)[nH]c(=O)[nH]c1=O	-3	4	30	9	-1	-20
COc1cc(C2c3cc4c(c(O)c3CC3COC(=O)C32)OCO4)cc(OC)c1OC (stereo unspecified)	/	/	/	6	2	/
COc1ccc(-n2c(/C=C/c3ccc(O)cc3)nc3ccccc3c2=O)cc1	-9	-16	-3	-211	-20	-3
O=[N+]([O-])c1ccc(N(CCO)CCO)c2c1no[n+]2[O-]	/	/	/	51*	20	/
Cc1cc(N=Nc2ccccc2C)ccc1N	76*	86*	14	55*	2	90*	SENP8 conf=81*;SENP6 confirm=82*;SENP7 confirm=96*;Casp3 select=49;Luc interf=86*
Nc1c2c(nc3sc4c(c13)CCCC4)CCCCC2	69*	72*	-13	13	-1	81*	SENP8 conf=17;SENP6 confirm=19;SENP7 confirm=47;Casp3 select=50*;Luc interf=9
CCOC(=O)c1sc(N=Nc2c(O)[nH]c(=O)[nH]c2=O)c(C(=O)OCC)c1C	2	-13	-3	/	/	-13
Nc1c(C(=O)NCc2ccco2)c2nc3ccccc3nc2n1Cc1ccc(F)cc1	75*	54*	-5	-484	-17	89*	SENP8 conf=1;SENP6 confirm=-4;SENP7 confirm=-5;Casp3 select=-3;Luc interf=-13

Source: PubChem
